Measured values: ChEMBL document CHEMBL1124186, “Synthesis and evaluation of tylosin-related macrolides modified at the aldehyde function: a new series of orally effective antibiotics” (1988)
In brackets after ≈: the same amount, converted by molar mass.

What was measured:
[1] = test system: Haemophilus influenzae; assay: In vitro antimicrobial activity against Haemophilus influenzae.; format: functional
[2] = test system: Staphylococcus epidermidis; assay: In vitro antimicrobial activity against Staphylococcus epidermidis EPI1; format: functional
[3] = test system: Staphylococcus aureus; assay: In vitro antimicrobial activity against Staphylococcus aureus X1; format: functional
[4] = test system: Streptococcus pyogenes; assay: […] effective dose against Streptococcus pyogenes C203 when administered orally; format: functional; settings: po
[5] = test system: Streptococcus pneumoniae; assay: In vitro antimicrobial activity against Streptococcus pneumoniae; format: functional
[6] = test system: Streptococcus pyogenes; assay: In vivo effective dose against experimental infections in rodent caused by Streptococcus pyogenes C203 when administered sc; format: functional
[7] = test system: Streptococcus pyogenes; assay: (§1) In vitro antimicrobial activity against Streptococcus pyogenes C203; format: functional
[8] = test system: Streptococcus pyogenes; assay: In vivo effective dose against experimental infections in rodent caused by Streptococcus pyogenes C203 when administered orally; format: functional; settings: po
[9] = test system: Streptococcus pyogenes; assay: […] effective dose against Streptococcus pyogenes C203 when administered sc; format: functional
Procedure, shortened: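 Infected mice (S. pyogenes C203) were treated subcutaneously 1 and 5 h postinfection with 0.25 mL of antibiotic in 10% aqueous ethanol, with tartaric acid added when needed to dissolve it. A range of concentrations was given. The value is the ED50 expressed as mg/kg × 2.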

[10] = test system: Enterococcus faecium; assay: In vitro antimicrobial activity against Streptococcus faecium X66; format: functional, streptococcus fae-cium
[11] = test system: Streptococcus pyogenes; assay: as §1; format: functional; remark: listed apart in the source

CC[C@H]1OC(=O)C[C@@H](O)[C@H](C)[C@@H](O[C@@H]2O[C@H](C)[C@@H](O[C@H]3C[C@@](C)(O)[C@@H](O)[C@H](C)O3)[C@H](N(C)C)[C@H]2O)[C@@H](CC=O)C[C@@H](C)C(=O)/C=C/C(C)=C/[C@@H]1CO[C@@H]1O[C@H](C)[C@@H](O)[C@@H](O)[C@H]1OC [MACROCIN]
MIC [1]: 16 µg/mL (≈ 17.7 µM)
MIC [2]: 1 µg/mL (≈ 1.11 µM)
MIC [3]: 0.5 µg/mL (≈ 0.554 µM)
ED50 [4]: > 80 mg/kg
MIC [5]: 1 µg/mL (≈ 1.11 µM)
ED50 [6]: 1.9 mg/kg
MIC [7]: 0.25 µg/mL (≈ 0.277 µM)
ED50 [8]: 71 mg/kg
ED50 [9]: < 1.2 mg/kg
MIC [10]: 2 µg/mL (≈ 2.22 µM)
MIC [11]: 0.25 µg/mL (≈ 0.277 µM)
